Data from ChEMBL document CHEMBL1153368, “Benzophenone-N-ethyl piperidine ether analogues--synthesis and efficacy as anti-inflammatory agent” (Bioorg Med Chem Lett, 2009).
Active and inactive are the calls of the source. The rule behind the calls is not given here.

Experiments:
Mus musculus [1] = assay: Toxicity in carrageenan treated Albino mouse liver assessed as acute hepatitis at 100 mg/kg, po administered 1 hr before carrageenan challenge measured after 4 hrs by hematoxilen eosine staining; type: organism-based; parameters: dose 100 mg/kg, route oral; details: in vivo
Outline: (§1)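 Mice given oral doses suspended in 0.5% CMC (vehicle controls) for the carrageenan paw edema experiment. Animals sacrificed 4 h after the paw edema experiments. Liver, stomach and kidneys removed and fixed in 10% formalin, then sections scored microscopically for kidney edema and mononuclear cell infiltration, gastritis/ulceration, and liver fatty change, acute hepatitis/spotty necrosis and cholestasis.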

Mus musculus [2] = assay: Antiinflammatory activity against carrageenan-induced inflammation in Albino mouse air ppouch model assessed as number of polymorphonuclear leukocytes infiltration at 100 mg/kg, po administered 1 hr before carrageenan challenge measured after 4 hrs by air pouch test; type: functional
Outline: (§2)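 Mice housed in groups of six, food withdrawn the day before with water free. Dosing by oral gavage in 0.5% CMC, with vehicle-only controls. Air pouch made by sc injection of 1 ml air over 3 days. On day 3, 1 ml of 10 mg/ml carrageenan (heat-sterilized, held at 37 °C) injected into the pouch, 1 h after dosing. Killed 4 h later; pouch lavaged with 3 ml PBS-heparin, spun 2000 rpm 15 min 4 °C, PMNL counted by Coulter Counter; n = 6.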

Mus musculus [3] = assay: Toxicity in carrageenan treated Albino mouse kidney assessed as […] mononuclear lymphocytes at 100 mg/kg, po administered 1 hr before carrageenan challenge measured after 4 hrs by hematoxilen eosine staining; type: organism-based; parameters: dose 100 mg/kg, route oral; details: in vivo; outline: as §1
Mus musculus [4] = assay: Toxicity in carrageenan treated Albino mouse kidney assessed as edema at 100 mg/kg, po administered 1 hr before carrageenan challenge measured after 4 hrs by hematoxilen eosine staining; type: organism-based; parameters: dose 100 mg/kg, route oral; details: in vivo; outline: as §1
Mus musculus [5] = assay: Antiinflammatory activity in Albino mouse assessed as inhibition of carrageenan-induced foot paw edema at 100 mg/kg, po administered 1 hr before carrageenan challenge measured after 2 hrs; type: functional
Outline: (§3)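 Fasted mice (water free) dosed orally with suspensions in 0.5% CMC; controls received vehicle only. Right hind paw thickness measured with a dial gauge 1 h after dosing, then carrageenan-induced edema re-measured 2 h later. Effect expressed as percent inhibition of edema versus control; mean of n = 6.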

Mus musculus [6] = assay: Toxicity in carrageenan treated Albino mouse liver assessed as fatty change at 100 mg/kg, po administered 1 hr before carrageenan challenge measured after 4 hrs by hematoxilen eosine staining; type: organism-based; parameters: dose 100 mg/kg, route oral; details: in vivo; outline: as §1
Mus musculus [7] = assay: Toxicity in carrageenan treated Albino mouse liver assessed as cholestasis at 100 mg/kg, po administered 1 hr before carrageenan challenge measured after 4 hrs by hematoxilen eosine staining; type: organism-based; parameters: dose 100 mg/kg, route oral; details: in vivo; outline: as §1
Mus musculus [8] = assay: Toxicity in carrageenan treated Albino mouse stomach assessed as gastric ulcer at 100 mg/kg, po administered 1 hr before carrageenan challenge measured after 4 hrs by hematoxilen eosine staining; type: organism-based; parameters: dose 100 mg/kg, route oral; details: in vivo; outline: as §1
Mus musculus [9] = assay: Antiinflammatory activity in Albino mouse assessed as inhibition of carrageenan-induced foot paw edema at 10 mg/kg, po administered 1 hr before carrageenan challenge measured after 2 hrs; type: functional; outline: as §3
Mus musculus [10] = assay: Toxicity in carrageenan treated Albino mouse liver assessed as cholestasis at 10 mg/kg, po administered 1 hr before carrageenan challenge measured after 4 hrs by hematoxilen eosine staining; type: organism-based; parameters: dose 10 mg/kg, route oral; details: in vivo; outline: as §1
Mus musculus [11] = assay: Antiinflammatory activity against carrageenan-induced inflammation in Albino mouse air ppouch model assessed as number of polymorphonuclear leukocytes infiltration at 10 mg/kg, po administered 1 hr before carrageenan challenge measured after 4 hrs by air pouch test; type: functional; outline: as §2
Mus musculus [12] = assay: Toxicity in carrageenan treated Albino mouse stomach assessed as gastric ulcer at 10 mg/kg, po administered 1 hr before carrageenan challenge measured after 4 hrs by hematoxilen eosine staining; type: organism-based; parameters: dose 10 mg/kg, route oral; details: in vivo; outline: as §1
Mus musculus [13] = species: Mus musculus; assay: animal or person; details: Albino, po, read-out: INH

## Cc1cc(C(=O)c2ccccc2Br)ccc1OCCN1CCCCC1
Mus musculus [1]
  Activity: Non-toxic
Mus musculus [2]
  Activity: 56.25 ×10⁵ /cm'3
Mus musculus [3]
  Activity: Non-toxic
Mus musculus [4]
  Activity: Non-toxic
Mus musculus [5]
  inhibition in vivo at 100 mg/kg: 51.4%
Mus musculus [6]
  Activity: Non-toxic
Mus musculus [7]
  Activity: Non-toxic

## Cc1cc(C(=O)c2ccccc2)ccc1OCCN1CCCCC1
Mus musculus [2]
  Activity: 95.25 ×10⁵ /cm'3
Mus musculus [3]
  Activity: Non-toxic
Mus musculus [4]
  Activity: Non-toxic
Mus musculus [5]
  inhibition in vivo at 100 mg/kg: 22.4%

## Cc1cc(C(=O)c2ccccc2C)ccc1OCCN1CCCCC1
Mus musculus [2]
  Activity: 69.51 ×10⁵ /cm'3
Mus musculus [3]
  Activity: Non-toxic
Mus musculus [8]
  Activity: Non-toxic
Mus musculus [4]
  Activity: Non-toxic
Mus musculus [5]
  inhibition in vivo at 100 mg/kg: 35.6%

## Cc1cc(C(=O)c2cccc(Cl)c2)ccc1OCCN1CCCCC1
Mus musculus [2]
  Activity: 56.26 ×10⁵ /cm'3
Mus musculus [8]
  Activity: Non-toxic
Mus musculus [4]
  Activity: Non-toxic
Mus musculus [5]
  inhibition in vivo at 100 mg/kg: 51.4%
Mus musculus [7]
  Activity: Non-toxic

## COc1ccc(C(=O)c2ccc(OCCN3CCCCC3)c(C)c2)cc1
Mus musculus [2]
  Activity: 56.26 ×10⁵ /cm'3
Mus musculus [3]
  Activity: Non-toxic
Mus musculus [4]
  Activity: Non-toxic
Mus musculus [5]
  inhibition in vivo at 100 mg/kg: 51.4%
Mus musculus [6]
  Activity: Non-toxic
Mus musculus [7]
  Activity: Non-toxic

## Cc1ccc(C(=O)c2ccc(OCCN3CCCCC3)c(C)c2)cc1
Mus musculus [3]
  Activity: Non-toxic
Mus musculus [8]
  Activity: Non-toxic
Mus musculus [4]
  Activity: Non-toxic
Mus musculus [5]
  inhibition: inactive
Mus musculus [6]
  Activity: Non-toxic
Mus musculus [7]
  Activity: Non-toxic

## Cc1cc(C(=O)c2ccc(Cl)cc2Cl)ccc1OCCN1CCCCC1
Mus musculus [2]
  Activity: 30.15 ×10⁵ /cm'3
Mus musculus [3]
  Activity: Non-toxic
Mus musculus [8]
  Activity: Non-toxic
Mus musculus [4]
  Activity: Non-toxic
Mus musculus [5]
  inhibition in vivo at 100 mg/kg: 68.7%
Mus musculus [6]
  Activity: Non-toxic
Mus musculus [7]
  Activity: Non-toxic

## COc1ccc2c(c1)c(CC(=O)O)c(C)n2C(=O)c1ccc(Cl)cc1 [INDOMETHACIN]
Mus musculus [9]
  inhibition in vivo at 10 mg/kg: 32.1%
Mus musculus [10]
  Activity: Non-toxic
Mus musculus [11]
  Activity: 68.81 ×10⁵ /cm'3
Mus musculus [12]
  Activity: Toxic

## Cc1cccc(C(=O)c2ccc(OCCN3CCCCC3)c(C)c2)c1
Mus musculus [1]
  Activity: Non-toxic
Mus musculus [2]
  Activity: 104.76 ×10⁵ /cm'3
Mus musculus [4]
  Activity: Non-toxic
Mus musculus [5]
  inhibition in vivo at 100 mg/kg: 15.4%
Mus musculus [7]
  Activity: Non-toxic

## Cc1cc(C(=O)c2ccc(Br)cc2)ccc1OCCN1CCCCC1
Mus musculus [1]
  Activity: Non-toxic
Mus musculus [2]
  Activity: 31.75 ×10⁵ /cm'3
Mus musculus [3]
  Activity: Non-toxic
Mus musculus [8]
  Activity: Non-toxic
Mus musculus [4]
  Activity: Non-toxic
Mus musculus [5]
  inhibition in vivo at 100 mg/kg: 67.5%
Mus musculus [6]
  Activity: Non-toxic
Mus musculus [7]
  Activity: Non-toxic

## CCCCC1C(=O)N(c2ccccc2)N(c2ccccc2)C1=O [PHENYLBUTAZONE]
Mus musculus [2]
  Activity: 53.28 ×10⁵ /cm'3
Mus musculus [5]
  inhibition in vivo at 100 mg/kg: 53.3%

## Cc1cc(C(=O)c2ccc(F)cc2)ccc1OCCN1CCCCC1
Mus musculus [1]
  Activity: Non-toxic
Mus musculus [2]
  Activity: 32.41 ×10⁵ /cm'3
Mus musculus [3]
  Activity: Non-toxic
Mus musculus [8]
  Activity: Non-toxic
Mus musculus [4]
  Activity: Non-toxic
Mus musculus [5]
  inhibition in vivo at 100 mg/kg: 60.6%
Mus musculus [6]
  Activity: Non-toxic
Mus musculus [7]
  Activity: Non-toxic

## COc1ccc2cc([C@H](C)C(=O)O)ccc2c1 [NAPROXEN]
Mus musculus [13]
  inhibition in vivo at 30 mg/kg: 66.9%
